Results on 69 compounds are retold here after ChEMBL document CHEMBL1629441, “Synthesis, in vitro and in vivo biological evaluation, and comprehensive understanding of structure-activity relationships of dipeptidyl boronic acid proteasome inhibitors constructed from β-amino acids” (J Med Chem, 2010).

The experiment is described as follows: Inhibition of human 20S proteasome chymotrypsin-like activity by fluorimetric assay. The method, boiled down:
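Human 20S proteasome preincubated with test compound, then Suc-Leu-Leu-Val-Tyr-AMC hydrolysis monitored 1 h at 37 °C by fluorescence (excitation 360 nm, 465 nm). Buffer pH 7.5: 20 mM Tris, 1 mM DTT, 10% glycerol, 0.02% (w/v) SDS; DMSO 3% (v/v) final. IC50 from five concentrations, each in duplicate; bortezomib standard.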

The structures appear in SMILES notation.

For the compound `CC(C)C[C@H](NC(=O)CC(NC(=O)c1ccccc1)c1ccc([N+](=O)[O-])cc1)B(O)O` (some centres undefined), the IC50 (commonly the concentration that gives 50% inhibition) (read-out: IC50) is 35.4 nM.

Take `Cc1ccccc1C(CC(=O)N[C@@H](CC(C)C)B(O)O)NC(=O)c1ccccc1` (some centres undefined): for the setting “read-out: IC50”, the IC50 came out at 1250 nM.

In the case of `CC(C)C[C@H](NC(=O)CC(NC(=O)c1cccnc1)c1ccccc1F)B(O)O` (some centres undefined), the IC50 (read-out: IC50) came to 1100 nM.

Take `CC(C)C[C@H](NC(=O)CC(NC(=O)c1ccccc1)c1ccccc1Cl)B(O)O` (some centres undefined): the IC50 (read-out: IC50) worked out at 89.1 nM.

For `CC(C)C[C@H](NC(=O)CC(NC(=O)c1ccccc1)c1ccc(Cl)cc1)B(O)O` (some centres undefined), the 50% inhibitory concentration (IC50) (read-out: IC50) was 20.8 nM.

As to `CC(C)C[C@H](NC(=O)CC(NC(=O)c1ccccc1)c1cccc([N+](=O)[O-])c1)B(O)O` (some centres undefined), the IC50 (read-out: IC50) was found to be 42.6 nM.

On to `CC(C)C[C@H](NC(=O)CC(NC(=O)c1cccnc1)c1cccc([N+](=O)[O-])c1)B(O)O` (some centres undefined), for which the IC50 (read-out: IC50) was found to be 26.9 nM.

On to `COc1cccc(C(CC(=O)N[C@@H](CC(C)C)B(O)O)NC(C)=O)c1` (some centres undefined), for which the IC50 entry was “Not Active”.

In the case of `COc1cccc(C(CC(=O)N[C@@H](Cc2ccccc2F)B(O)O)NC(=O)c2cccnc2)c1` (some centres undefined), for the setting “read-out: IC50”, the IC50 worked out at 602 nM.

Consider `Cc1ccccc1C[C@H](NC(=O)CC(NC(=O)c1ccccc1)c1cccc(F)c1)B(O)O` (some centres undefined), for which the IC50 entry is listed as “Not Active”.

On to `CC(C)C[C@H](NC(=O)CC(NC(=O)c1cnccn1)c1cccc(Cl)c1)B(O)O` (some centres undefined), for which the IC50 (read-out: IC50) was determined as 97.7 nM.

`Cc1ccc(C(CC(=O)N[C@@H](CC(C)C)B(O)O)NC(=O)c2ccccc2)cc1` (some centres undefined): the IC50 (read-out: IC50) worked out at 26.3 nM.

Consider `CCCC[C@H](NC(=O)CC(NC(=O)c1ccccc1)c1cccc(Cl)c1)B(O)O` (some centres undefined), for which, where the note is “read-out: IC50”, the IC50 worked out at 316 nM.

Regarding `Cc1ccc(C[C@H](NC(=O)CC(NC(=O)c2ccccc2)c2cccc(Cl)c2)B(O)O)cc1` (some centres undefined), for the setting “read-out: IC50”, the IC50 came out at 1150 nM.

Consider `O=C(CC(NC(=O)c1ccccc1)c1cccc(Cl)c1)N[C@@H](CC1CCCCC1)B(O)O` (some centres undefined), for which the IC50 entry was “Not Active”.

Consider `CC(C)C[C@H](NC(=O)CC(NC(=O)c1ccccc1)c1cccc(F)c1)B(O)O` (some centres undefined), for which the IC50 (read-out: IC50) came to 19 nM.

As to `COc1cccc(C(CC(=O)N[C@@H](CC(C)C)B(O)O)NC(=O)[C@H]2CCCc3ccccc32)c1` (some centres undefined), the IC50 (read-out: IC50) was found to be 28.1 nM.

As for `CC(=O)NC(CC(=O)N[C@@H](CC(C)C)B(O)O)c1cccc(F)c1` (some centres undefined), the IC50 result is on record as “Not Active”.

As to `Cc1cccc(C[C@H](NC(=O)CC(NC(=O)c2ccccc2)c2cccc(F)c2)B(O)O)c1` (some centres undefined), for the setting “read-out: IC50”, the IC50 was 120 nM.

On to `O=C(CC(NC(=O)c1ccccc1)c1cccc(F)c1)N[C@@H](Cc1ccccc1F)B(O)O` (some centres undefined), for which, under “read-out: IC50”, the IC50 was 301 nM.

Consider `COc1cccc(C(CC(=O)N[C@@H](CC(C)C)B(O)O)NC(=O)c2cccnc2)c1` (some centres undefined), for which the IC50 (read-out: IC50) worked out at 19 nM.

Regarding `O=C(CC(NC(=O)c1ccccc1)c1cccc(F)c1)N[C@@H](Cc1ccc(F)cc1)B(O)O` (some centres undefined), the IC50 (read-out: IC50) was 75.8 nM.

For `CC(C)C[C@H](NC(=O)CC(NC(=O)c1ccccc1)c1ccccc1F)B(O)O` (some centres undefined), the IC50 (read-out: IC50) was found to be 38.9 nM.

For the compound `COc1ccccc1C(CC(=O)N[C@@H](CC(C)C)B(O)O)NC(=O)c1cccnc1` (some centres undefined), the IC50 (read-out: IC50) worked out at 87 nM.

As for `COc1cccc(C(CC(=O)N[C@@H](Cc2ccc(F)cc2)B(O)O)NC(=O)c2cccnc2)c1` (some centres undefined), for the setting “read-out: IC50”, the IC50 was determined as 63 nM.

As for `Cc1ccccc1C[C@H](NC(=O)CC(NC(=O)c1ccccc1)c1cccc(Cl)c1)B(O)O` (some centres undefined), the IC50 entry was “Not Active”.

Turning to `CC(C)C[C@H](NC(=O)CC(NC(=O)c1cccnc1)c1cccc(Cl)c1)B(O)O` (some centres undefined), the IC50 (read-out: IC50) worked out at 22.9 nM.

On to `O=C(CC(NC(=O)c1ccccc1)c1cccc(Cl)c1)N[C@@H](Cc1ccccc1)B(O)O` (some centres undefined), for which the IC50 (read-out: IC50) was 1620 nM.

For `Cc1cccc(C(CC(=O)N[C@@H](CC(C)C)B(O)O)NC(=O)c2ccccc2)c1` (some centres undefined), the IC50 (read-out: IC50) turned out to be 50.1 nM.

In the case of `Cc1ccc(C[C@H](NC(=O)CC(NC(=O)c2ccccc2)c2cccc(F)c2)B(O)O)cc1` (some centres undefined), the IC50 (read-out: IC50) stood at 501 nM.

`O=C(CC(NC(=O)c1ccccc1)c1cccc(Cl)c1)N[C@@H](Cc1cccc(F)c1)B(O)O` (some centres undefined): the IC50 entry is listed as “Not Active”.

On to `Cc1cccc(C[C@H](NC(=O)CC(NC(=O)c2ccccc2)c2cccc(Cl)c2)B(O)O)c1` (some centres undefined), for which the IC50 entry was “Not Active”.

In the case of `O=C(CC(NC(=O)c1cccnc1)c1cccc(Cl)c1)N[C@@H](CC1CCCCC1)B(O)O` (some centres undefined), the IC50 result is listed as “Not Active”.

For the compound `CC(C)C[C@H](NC(=O)CC(NC(=O)c1cccnc1)c1cccc(F)c1)B(O)O` (some centres undefined), the IC50 entry is on record as “Not Active”.

As to `CC(C)C[C@H](NC(=O)CC(NC(=O)C(=O)OC(C)(C)C)c1cccc(Cl)c1)B(O)O` (some centres undefined), the IC50 entry was “Not Active”.

For `CC(C)C[C@H](NC(=O)CC(NC(=O)C1CCCCC1)c1cccc(F)c1)B(O)O` (some centres undefined), the IC50 (read-out: IC50) turned out to be 33.1 nM.

Turning to `CC(C)C[C@H](NC(=O)CC(NC(=O)c1cnccn1)c1cccc(F)c1)B(O)O` (some centres undefined), the IC50 (read-out: IC50) was determined as 269 nM.

As for `COc1cccc(C(CC(=O)N[C@@H](CC(C)C)B(O)O)NC(=O)c2ccccc2)c1` (some centres undefined), for the setting “read-out: IC50”, the IC50 came out at 46.7 nM.

`CC(C)C[C@H](NC(=O)CC(NC(=O)[C@H]1CCCc2ccccc21)c1cccc(Cl)c1)B(O)O` (some centres undefined): the IC50 (read-out: IC50) came out at 21.8 nM.

Consider `COc1cccc(C(CC(=O)N[C@@H](Cc2cccc(C)c2)B(O)O)NC(=O)c2cccnc2)c1` (some centres undefined), for which the IC50 (read-out: IC50) is 1770 nM.

Regarding `COc1ccccc1C(CC(=O)N[C@@H](CC(C)C)B(O)O)NC(=O)c1ccccc1` (some centres undefined), the IC50 (read-out: IC50) worked out at 224 nM.

`CC(C)C[C@H](NC(=O)CC(NC(=O)c1cccc2c1CCCC2)c1cccc(Cl)c1)B(O)O` (some centres undefined): where the note is “read-out: IC50”, the IC50 was 190 nM.

`CC(C)C[C@H](NC(=O)CC(NC(=O)c1cccnc1)c1ccc(F)cc1)B(O)O` (some centres undefined): the IC50 (read-out: IC50) turned out to be 590 nM.

On to `CC(C)C[C@H](NC(=O)CC(NC(=O)C(=O)OC(C)(C)C)c1cccc(F)c1)B(O)O` (some centres undefined), for which the IC50 result is “Not Active”.

As to `O=C(CC(NC(=O)c1ccccc1)c1cccc(Cl)c1)N[C@@H](Cc1ccc(F)cc1)B(O)O` (some centres undefined), the IC50 (read-out: IC50) was determined as 194 nM.

Consider `Cc1cccc(C(CC(=O)N[C@@H](CC(C)C)B(O)O)NC(=O)c2cccnc2)c1` (some centres undefined), for which the IC50 (read-out: IC50) came to 50.1 nM.

As to `COc1cccc(C(CC(=O)N[C@@H](Cc2cccc(F)c2)B(O)O)NC(=O)c2cccnc2)c1` (some centres undefined), the IC50 (read-out: IC50) is 89.1 nM.

Take `COc1cccc(C(CC(=O)N[C@@H](CC(C)C)B(O)O)NC(=O)c2cccc3c2CCCC3)c1` (some centres undefined): the IC50 (read-out: IC50) was 158 nM.

For the compound `CC(C)C[C@H](NC(=O)CC(NC(=O)c1ccccc1)c1cccc(Cl)c1)B(O)O` (some centres undefined), the IC50 (read-out: IC50) came out at 16.5 nM.

As to `CC(C)C[C@H](NC(=O)CC(NC(=O)c1ccccc1)c1ccccc1)B(O)O` (some centres undefined), under “read-out: IC50”, the IC50 turned out to be 39.8 nM.

Regarding `CC(C)C[C@H](NC(=O)CC(NC(=O)c1ccccc1)c1ccc(F)cc1)B(O)O` (some centres undefined), the IC50 (read-out: IC50) turned out to be 34.6 nM.

On to `O=C(CC(NC(=O)c1ccccc1)c1cccc(F)c1)N[C@@H](CC1CCCCC1)B(O)O` (some centres undefined), for which the IC50 result was “Not Active”.

Consider `CCCC[C@H](NC(=O)CC(NC(=O)c1ccccc1)c1cccc(F)c1)B(O)O` (some centres undefined), for which, where the note is “read-out: IC50”, the IC50 worked out at 1250 nM.

Take `CC(C)C[C@H](NC(=O)CC(NC(=O)c1cccnc1)c1ccccc1Cl)B(O)O` (some centres undefined): the IC50 result is on record as “Not Active”.

Regarding `COc1ccc(C(CC(=O)N[C@@H](CC(C)C)B(O)O)NC(=O)c2ccccc2)cc1` (some centres undefined), under “read-out: IC50”, the IC50 turned out to be 32.8 nM.

For the compound `Cc1ccccc1C(CC(=O)N[C@@H](CC(C)C)B(O)O)NC(=O)c1cccnc1` (some centres undefined), under “read-out: IC50”, the IC50 came out at 1250 nM.

As to `CC(=O)NC(CC(=O)N[C@@H](CC(C)C)B(O)O)c1cccc(Cl)c1` (some centres undefined), the IC50 entry is “Not Active”.

As for `CC(C)C[C@H](NC(=O)CC(NC(=O)c1cccnc1)c1ccccc1[N+](=O)[O-])B(O)O` (some centres undefined), the IC50 entry is listed as “Not Active”.

In the case of `COc1cccc(C(CC(=O)N[C@@H](Cc2ccccc2)B(O)O)NC(=O)c2cccnc2)c1` (some centres undefined), the IC50 (read-out: IC50) came to 1090 nM.

For the compound `COc1cccc(C(CC(=O)N[C@@H](CC(C)C)B(O)O)NC(=O)C(=O)OC(C)(C)C)c1` (some centres undefined), the IC50 entry is “Not Active”.

With `COc1cccc(C(CC(=O)N[C@@H](Cc2ccc(C)cc2)B(O)O)NC(=O)c2cccnc2)c1` (some centres undefined), under “read-out: IC50”, the IC50 was determined as 930 nM.

As to `CC(C)C[C@H](NC(=O)CC(NC(=O)c1ccc2ccccc2c1)c1cccc(Cl)c1)B(O)O` (some centres undefined), the IC50 (read-out: IC50) is 117 nM.

`CC(C)C[C@H](NC(=O)CC(NC(=O)c1cccnc1)c1ccc([N+](=O)[O-])cc1)B(O)O` (some centres undefined): the IC50 (read-out: IC50) turned out to be 7300 nM.

Turning to `O=C(CC(NC(=O)c1ccccc1)c1cccc(F)c1)N[C@@H](Cc1cccc(F)c1)B(O)O` (some centres undefined), the IC50 (read-out: IC50) stood at 131 nM.

In the case of `CCCC[C@H](NC(=O)CC(NC(=O)c1cccnc1)c1cccc(OC)c1)B(O)O` (some centres undefined), the IC50 (read-out: IC50) turned out to be 1480 nM.

Consider `O=C(CC(NC(=O)c1ccccc1)c1cccc(Cl)c1)N[C@@H](Cc1ccccc1F)B(O)O` (some centres undefined), for which, for the setting “read-out: IC50”, the IC50 turned out to be 371 nM.

`CC(C)C[C@H](NC(=O)CC(NC(=O)c1ccccc1)c1ccccc1[N+](=O)[O-])B(O)O` (some centres undefined): the IC50 entry is reported as “Not Active”.

As to `O=C(CC(NC(=O)c1ccccc1)c1cccc(F)c1)N[C@@H](Cc1ccccc1)B(O)O` (some centres undefined), the IC50 (read-out: IC50) stood at 1200 nM.

For the compound `COc1cccc(C(CC(=O)N[C@@H](Cc2ccccc2C)B(O)O)NC(=O)c2cccnc2)c1` (some centres undefined), the IC50 result is reported as “Not Active”.
